IC50 data for twelve compounds are collected here from ChEMBL document CHEMBL1137680, “A class of potent tyrosinase inhibitors: alkylidenethiosemicarbazide compounds” (Eur J Med Chem, 2009).

Structures are written as SMILES.

The assay concerns the target T1, Tyrosinase (Agaricus bisporus, UniProt O42713).
T1 sequence (O42713 whole entry): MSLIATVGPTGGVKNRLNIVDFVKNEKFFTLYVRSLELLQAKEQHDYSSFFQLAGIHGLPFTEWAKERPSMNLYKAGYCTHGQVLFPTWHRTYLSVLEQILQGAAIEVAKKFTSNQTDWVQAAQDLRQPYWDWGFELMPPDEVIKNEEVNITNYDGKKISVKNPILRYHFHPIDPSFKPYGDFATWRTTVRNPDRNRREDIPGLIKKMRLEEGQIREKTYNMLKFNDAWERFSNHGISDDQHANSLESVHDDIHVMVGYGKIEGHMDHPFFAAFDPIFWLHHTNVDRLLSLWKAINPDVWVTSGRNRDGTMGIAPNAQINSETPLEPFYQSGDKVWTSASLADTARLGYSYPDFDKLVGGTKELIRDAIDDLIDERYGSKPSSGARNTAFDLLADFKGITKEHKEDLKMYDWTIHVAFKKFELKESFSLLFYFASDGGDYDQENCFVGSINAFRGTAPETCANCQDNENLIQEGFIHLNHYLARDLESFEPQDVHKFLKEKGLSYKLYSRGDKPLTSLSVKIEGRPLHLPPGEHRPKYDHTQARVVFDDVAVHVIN
In words: Inhibition of mushroom tyrosinase. The essentials:
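Mushroom tyrosinase diphenolase activity, 30 units (0.2 mg/mL), preincubated 10 min at 25 °C with compound in 50 mM phosphate buffer pH 6.8; compound diluted from DMSO stock. At least eight inhibitor concentrations; IC50 interpolated from dose-response curves.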
`NC(=S)N/N=C\C=C\c1ccccc1`: the IC50 turned out to be 2700 nM.

`CC(C)=C/C(C)=N\NC(N)=S` came in with an IC50 of 11500 nM.

Compound `C/C=N\NC(N)=S` showed an IC50 of 230 nM.

In turn, `NC(=S)N/N=C1\CCCC(=O)C1` had an IC50 of 15100 nM.

For the compound `CC/C=N\NC(N)=S`, the IC50 was 200 nM.

For `CC/C(C)=N\NC(N)=S`, inhibition was half-maximal at 280 nM (IC50).

The compound `Cc1ccc(C)n1NC(N)=S` had a 50% inhibitory concentration (IC50) of 850 nM.

For `CC(C)/C=N\NC(N)=S`, the IC50 was 620 nM.

The compound `NC(=S)NN=C1CCCC1` gave an IC50 of 170 nM.

Compound `CC(C)=NNC(N)=S` registered an IC50 of 86 nM. This IC50 is about 2-fold lower than that of the compound before.

Compound `C/C=C/C=N\NC(N)=S` came in with an IC50 of 1000 nM.

In the case of `NC(=S)NN=C1CCCCC1`, the IC50 stood at 950 nM.

The IC50 is the concentration that gives 50% inhibition. Read a high IC50 as a need for much substance.
